# Measurements taken from ChEMBL document CHEMBL4330056, “Synthesis and Cytotoxic and Antiviral Profiling of Pyrrolo- and Furo-Fused 7-Deazapurine Ribonucleosides” (J Med Chem, 2018).
# The source made the active and inactive calls. The rule behind the calls is not given here.
# Assays:
# Human alphaherpesvirus 1 = test: Antiviral activity against human herpesvirus 1 HF infected in African green monkey Vero cells assessed as inhibited virus-induced cytopathic effect incubated for 3 days by XTT assay; format: functional, organism-based
# [1] = Metabolic stability in human liver microsomes assessed as compound remaining at 5 umol/L after 15 mins relative to control; format: ADME, Microsome; details: read-out: Stability
# How it was run: (§1)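 Human microsomal fraction; percent compound remaining over time.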
# [2] = Stability in human plasma assessed as compound remaining at 3.3 umol/L after 120 mins by RF-MS analysis relative to control; format: ADME, cell-free; details: read-out: Stability
# [3] = Stability in human plasma assessed as compound remaining at 3.3 umol/L after 30 mins by RF-MS analysis relative to control; format: ADME, cell-free; details: read-out: Stability
# Hepatitis C virus [4] = test: Antiviral activity against Hepatitis C virus genotype 1b infected in human Huh-luc replicon cells after 3 days by luciferase assay; format: functional, organism-based, Hepacivirus hominis; details: subtype 1b, 72 h
# HeLa S3 = test: Antiproliferative activity against human HeLaS3 cells after 72 hrs by XTT assay; format: functional, cell-based; details: HeLa S3, 72 h
# [5] = Chemical stability of the compound assessed as compound remaining after 60 mins relative to control; format: physicochemical; details: read-out: Stability
# K562 = test: Antiproliferative activity against human K562 cells after 3 days by MTS assay; format: functional, cell-based; details: K562, 72 h
# CCRF-CEM [6] = test: Inhibition of RNA synthesis in human CCRF-CEM cells assessed as RNA synthesis level at 5 times IC50 concentration after 24 hrs by BrU incorporation assay (reference value: 49.89%); format: functional; design: scale not given: the % may be the effect or the level left
# CCRF-CEM [7] = test: Inhibition of DNA synthesis in human CCRF-CEM cells assessed as DNA synthesis level at IC50 concentration after 24 hrs by BrdU incorporation assay (reference value: 43.39%); format: functional; design: scale not given: the % may be the effect or the level left
# CCRF-CEM [8] = test: Induction of cell cycle arrest in human CCRF-CEM cells assessed as accumulation at subG1 phase at 5 times IC50 concentration after 24 hrs by propidium iodide-staining based flow cytometry (reference value: 3.45%); format: functional
# Coxsackievirus B3 = test: Antiviral activity against Human coxsackie B3 Nancy infected in human HeLa cells assessed as inhibited virus-induced cytopathic effect incubated for 2 days by XTT assay; format: functional, organism-based
# Human orthopneumovirus = test: Antiviral activity against Human respiratory syncytial virus A2 infected in Hep2 cells assessed as reduction in virus-induced cytopathic effect incubated for 4 days by CellTiter-Glo viability reagent based assay; format: functional, organism-based
# CCRF-CEM [9] = test: Induction of cell cycle arrest in human CCRF-CEM cells assessed as accumulation at S phase at 5 times IC50 concentration after 24 hrs by propidium iodide-staining based flow cytometry (reference value: 41.08%); format: functional
# CCRF-CEM [10] = test: Induction of cell cycle arrest in human CCRF-CEM cells assessed as accumulation at G2/M phase at 5 times IC50 concentration after 24 hrs by propidium iodide-staining based flow cytometry (reference value: 19.22%); format: functional
# Hepatitis C virus [11] = test: Antiviral activity against Hepatitis C virus genotype 2a infected in human Huh-luc replicon cells after 3 days by luciferase assay; format: functional, organism-based, Hepacivirus hominis; details: subtype 2a, 72 h
# Adenosine kinase [12] = target: T1, Adenosine kinase (Homo sapiens, UniProt P55263); test: Substrate activity at recombinant human ADK assessed as compound phosphorylation at 50 uM after 20 mins in presence of [3H]-adenosine by UPLC; format: ADME
# CCRF-CEM [13] = test: Antiproliferative activity against human CCRF-CEM cells after 3 days by MTS assay; format: functional, cell-based; details: 72 h
# [14] = Metabolic stability in human liver microsomes assessed as compound remaining at 5 umol/L after 30 mins relative to control; format: ADME, Microsome; details: read-out: Stability; how it was run: as §1
# [15] = Mitochondrial toxicity in human OCI-AML2 cells assessed as reduction in oxidative phosphorylation-based viability after 72 hrs by CellTiterGlo assay; format: cell-based
# How it was run: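 OCI-AML2 leukemia cells, which rely on mitochondrial OXPHOS, treated for 3 days in a survival assay; IC50 reported.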
# CCRF-CEM [16] = test: Induction of cell cycle arrest in human CCRF-CEM cells assessed as accumulation at G2/M phase at IC50 concentration after 24 hrs by propidium iodide-staining based flow cytometry (reference value: 19.22%); format: functional
# [17] = Chemical stability of the compound assessed as compound remaining after 15 mins relative to control; format: physicochemical; details: read-out: Stability
# [18] = Stability in human plasma assessed as compound remaining at 3.3 umol/L after 60 mins by RF-MS analysis relative to control; format: ADME, cell-free; details: read-out: Stability
# CCRF-CEM [19] = test: Induction of cell cycle arrest in human CCRF-CEM cells assessed as accumulation at G0/G1 phase at 5 times IC50 concentration after 24 hrs by propidium iodide-staining based flow cytometry (reference value: 39.70%); format: functional
# [20] = Antiproliferative activity against human CEM-DNR-bulk cells after 3 days by MTS assay; details: 72 h
# CCRF-CEM [21] = test: Inhibition of mitosis in human CCRF-CEM cells assessed Ser10 H3 phosphorylation positive cells at IC50 concentration after 24 hrs by flow cytometry relative to total cell population (reference value: 1.36%); format: functional; design: scale not given: the % may be the effect or the level left
# [22] = Chemical stability of the compound assessed as compound remaining after 120 mins relative to control; format: physicochemical; details: read-out: Stability
# CCRF-CEM [23] = test: Induction of cell cycle arrest in human CCRF-CEM cells assessed as accumulation at G0/G1 phase at IC50 concentration after 24 hrs by propidium iodide-staining based flow cytometry (reference value: 39.70%); format: functional
# MRC5 = test: Antiproliferative activity against human MRC5 cells after 3 days by MTS assay; details: MRC5, 72 h
# CCRF-CEM [24] = test: Induction of cell cycle arrest in human CCRF-CEM cells assessed as accumulation at subG1 phase at IC50 concentration after 24 hrs by propidium iodide-staining based flow cytometry (reference value: 3.45%); format: functional
# [25] = Stability in human plasma assessed as compound remaining at 3.3 umol/L after 15 mins by RF-MS analysis relative to control; format: ADME, cell-free; details: read-out: Stability
# A549 = test: Antiproliferative activity against human A549 cells after 3 days by MTS assay; format: functional, cell-based; details: A549, 72 h
# Influenza A virus = test: Antiviral activity against Influenza A virus (A/Mexico/4108/2009(H1N1)) infected in MDCK cells assessed as inhibited virus-induced cytopathic effect incubated for 2 days by XTT assay; format: functional, organism-based
# BJ = test: Antiproliferative activity against human BJ cells after 3 days by MTS assay; details: 72 h
# CCRF-CEM [26] = test: Inhibition of DNA synthesis in human CCRF-CEM cells assessed as DNA synthesis level at 5 times IC50 concentration after 24 hrs by BrdU incorporation assay (reference value: 43.39%); format: functional; design: scale not given: the % may be the effect or the level left
# [27] = Metabolic stability in human liver microsomes assessed as compound remaining at 5 umol/L after 60 mins relative to control; format: ADME, Microsome; details: read-out: Stability; how it was run: as §1
# [28] = Cytotoxicity against human Hep2 cells assessed as reduction in cell viability after 3 days by CellTiter-Glo assay; format: cell-based; details: HEp-2 cells
# CCRF-CEM [29] = test: Induction of cell cycle arrest in human CCRF-CEM cells assessed as accumulation at S phase at IC50 concentration after 24 hrs by propidium iodide-staining based flow cytometry (reference value: 41.08%); format: functional
# CCRF-CEM [30] = test: Inhibition of mitosis in human CCRF-CEM cells assessed Ser10 H3 phosphorylation positive cells at 5 times IC50 concentration after 24 hrs by flow cytometry relative to total cell population (reference value: 1.36%); format: functional; design: scale not given: the % may be the effect or the level left
# Adenosine kinase [31] = target: T1, Adenosine kinase; test: Inhibition of recombinant human ADK using [3H]-adenosine as substrate after 20 mins by TLC scanner-based analysis relative to control
# How it was run: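 ADK inhibition: 50 μM adenosine substrate with 10 μM test compound and 97 ng enzyme, 20 min at 37 °C.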
# [32] = Protein binding in human plasma; format: ADME, cell-free; details: read-out: PPB (converted)
# HCT-116 [33] = test: Antiproliferative activity against human HCT116 cells after 3 days by MTS assay; format: functional, cell-based; details: HCT-116, 72 h
# CCRF-CEM [34] = test: Inhibition of RNA synthesis in human CCRF-CEM cells assessed as RNA synthesis level at IC50 concentration after 24 hrs by BrU incorporation assay (reference value: 49.89%); format: functional; design: scale not given: the % may be the effect or the level left
# [35] = Antiproliferative activity against human K562-TAX cells after 3 days by MTS assay; format: functional, cell-based; details: 72 h
# [36] = Chemical stability of the compound assessed as compound remaining after 30 mins relative to control; format: physicochemical; details: read-out: Stability
# HCT-116 [37] = test: Antiproliferative activity against p53 gene knocked out human HCT116 cells after 3 days by MTS assay; format: functional, cell-based; details: HCT-116, 72 h
# HepG2 = test: Antiproliferative activity against human HepG2 cells after 72 hrs by XTT assay; format: functional, cell-based; details: HepG2, 72 h
# U2OS = test: Antiproliferative activity against human U2OS cells after 3 days by MTS assay; format: functional, cell-based; details: 72 h
# [38] = Effective permeability of the compound at 20 umol/L by PAMPA; format: ADME; details: 20 µM
# HL-60 = test: Antiproliferative activity against human HL60 cells after 72 hrs by XTT assay; format: functional, cell-based; details: HL-60, 72 h
# dengue virus type 2 = test: Antiviral activity against Dengue virus 2 Thailand/16681/84 infected in African green monkey Vero cells assessed as inhibition of virus replication incubated for 3 days by fluorescence microscopy; format: functional, organism-based
# T1 sequence (P55263 whole entry): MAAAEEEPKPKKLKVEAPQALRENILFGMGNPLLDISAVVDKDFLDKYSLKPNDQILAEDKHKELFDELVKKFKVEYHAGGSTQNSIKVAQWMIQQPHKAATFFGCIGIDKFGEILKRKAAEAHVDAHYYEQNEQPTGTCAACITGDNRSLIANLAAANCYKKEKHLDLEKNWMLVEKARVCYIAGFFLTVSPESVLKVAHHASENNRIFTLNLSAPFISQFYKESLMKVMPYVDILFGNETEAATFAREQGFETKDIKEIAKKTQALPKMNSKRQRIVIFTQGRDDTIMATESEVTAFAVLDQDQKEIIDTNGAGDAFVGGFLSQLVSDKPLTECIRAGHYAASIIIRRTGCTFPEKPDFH
smiles,measurement,setting,value
CSc1ncnc2c1c1c(ccn1C)n2[C@@H]1O[C@H](CO)[C@@H](O)[C@H]1O,Activity,Human alphaherpesvirus 1,inactive
same,"remaining at 0.25 h, 5 µM",[1],99%
same,"remaining at 2 h, 3.3 µM",[2],98%
same,"remaining at 0.5 h, 3.3 µM",[3],99%
same,EC50,Hepatitis C virus [4],40 nM
same,IC50,HeLa S3,1360 nM
same,remaining at 1 h,[5],98%
same,IC50,K562,390 nM
same,Activity,CCRF-CEM [6],3.56%
same,Activity,CCRF-CEM [7],30.41%
same,Activity,CCRF-CEM [8],12.67%
same,Activity,Coxsackievirus B3,inactive
same,Activity,Human orthopneumovirus,inactive
same,Activity,CCRF-CEM [9],42.94%
same,Activity,CCRF-CEM [10],16.52%
same,EC50,Hepatitis C virus [11],130 nM
same,Activity,Adenosine kinase [12],33%
same,IC50,CCRF-CEM [13],340 nM
same,"remaining at 0.5 h, 5 µM",[14],99%
same,IC50 at 72 h,[15],160 nM
same,Activity,CCRF-CEM [16],17.36%
same,remaining at 0.25 h,[17],100%
same,"remaining at 1 h, 3.3 µM",[18],98%
same,Activity,CCRF-CEM [19],40.55%
same,IC50,[20],> 50000 nM
same,Activity,CCRF-CEM [21],0.33%
same,remaining at 2 h,[22],97%
same,Activity,CCRF-CEM [23],26.28%
same,IC50,MRC5,> 50000 nM
same,Activity,CCRF-CEM [24],5.61%
same,"remaining at 0.25 h, 3.3 µM",[25],100%
same,IC50,A549,> 50000 nM
same,Activity,Influenza A virus,inactive
same,IC50,BJ,5160 nM
same,Activity,CCRF-CEM [26],7.8%
same,"remaining at 1 h, 5 µM",[27],97%
same,CC50 at 72 h,[28],> 44400 nM
same,Activity,CCRF-CEM [29],56.36%
same,Activity,CCRF-CEM [30],1.49%
same,IC50,Adenosine kinase [31],> 10000 nM
same,fraction unbound,[32],0.11
same,IC50,HCT-116 [33],300 nM
same,Activity,CCRF-CEM [34],21.43%
same,IC50,[35],50000 nM
same,remaining at 0.5 h,[36],99%
same,IC50,HCT-116 [37],380 nM
same,IC50,HepG2,1530 nM
same,IC50,U2OS,1410 nM
same,log(permeability),[38],-5.69
same,IC50,HL-60,580 nM
same,Activity,dengue virus type 2,inactive
